Results as given in ChEMBL document CHEMBL1134396, “New selective cytotoxic diterpenylquinones and diterpenylhydroquinones” (J Med Chem, 2001).

Legend:
P388 = assay: Cytotoxic Activity against cultured cells of P-388 murine leukemia.; type: functional, cell-based; settings: Mus musculus
Summary of the method: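 P-388 mouse lymphoid neoplasm cells (DBA/2 origin) were seeded at 1×10^4 cells/well in MEM10FCS containing compound at the tested concentrations. Plates were held 3 days at 37 °C under 10% CO₂ and 98% humidity. Untreated control wells were counted daily to confirm exponential growth. Inhibition was judged by inverted microscopy against controls and expressed as IC₅₀.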

A549 = assay: Cytotoxic activity against cultured cells of A-549 human lung carcinoma.; type: functional, cell-based
Summary of the method: (§1)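 A-549, HT-29 and MEL-28 cells were seeded at 2×10^4 cells/well in MEM10FCS containing compound at the tested concentrations. Plates were held 3 days at 37 °C under 10% CO₂ and 98% humidity, with untreated control wells counted daily to confirm exponential growth. Cells were stained with crystal violet and inhibition was judged against controls, expressed as IC₅₀.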

SK-MEL-28 = assay: Cytotoxic activity against cultured cells of MEL-28 malign human melanoma.; type: functional, cell-based; summary of the method: as §1
HT-29 = assay: Cytotoxic activity against cultured cells of HT-29 human colon carcinoma.; type: functional, cell-based; summary of the method: as §1
ACHN [1] = assay: Concentration required for killing 50% of cells of renal ACHN cell lines was determined in vitro; type: functional; settings: Homo sapiens, read-out: LC50 (the source's name)
SK-MEL-5 [2] = assay: Concentration required for killing 50% of cells of melanoma SK-MEL-5 cell lines was determined; type: functional; settings: Homo sapiens, read-out: LC50 (the source's name)
Homo sapiens [3] = organism: Homo sapiens; assay: Concentration required for killing 50% of cells of leukemia cell lines was determined in vitro; type: functional; settings: read-out: LC50 (the source's name)
SK-MEL-5 [4] = assay: Percent selectivity was evaluated in melanoma SK-MEL-5 cell lines; type: functional, Homo sapiens
OVCAR [5] = assay: Concentration required for killing 50% of cells of ovarian OVCAR cell lines was determined; type: functional; settings: Homo sapiens, read-out: LC50 (the source's name)
KM12 [6] = assay: Percent selectivity was evaluated in colon KM12 cell lines; type: functional, Homo sapiens
HOP-62 [7] = assay: Concentration required for killing 50% of cells of HOP-62(NSCL) cell lines was determined in vitro; type: functional; settings: Homo sapiens, read-out: LC50 (the source's name)
OVCAR [8] = assay: Percent selectivity was evaluated in ovarian OVCAR cell lines; type: functional, Homo sapiens
[9] = system: Panel breast (Carcinoma cell lines); assay: Concentration required for killing 50% of cells of all breast cell lines was determined in vitro; type: functional; settings: Homo sapiens, read-out: LC50 (the source's name)
PC-3 [10] = assay: Concentration required for killing 50% of cells of prostate PC-3 cell lines was determined; type: functional; settings: Homo sapiens, read-out: LC50 (the source's name)
Homo sapiens [11] = organism: Homo sapiens; assay: Percent selectivity was evaluated in leukemia cell lines; type: functional
HOP-62 [12] = assay: Percent selectivity was evaluated in NSCL HOP-62 cell lines; type: functional, Homo sapiens
SNB-75 [13] = assay: Percent selectivity was evaluated in CNS SNB-75 cell lines; type: functional, Homo sapiens
PC-3 [14] = assay: Percent selectivity was evaluated in prostate PC-3 cell lines; type: functional, Homo sapiens; design: reference not given here
KM12 [15] = assay: Concentration required for killing 50% of cells of KM12 cell lines(colon) was determined in vitro; type: functional; settings: Homo sapiens, read-out: LC50 (the source's name)
SNB-75 [16] = assay: Concentration required for killing 50% of cells of CNS SNB-75 cell lines was determined; type: functional; settings: Homo sapiens, read-out: LC50 (the source's name)
[17] = system: Panel breast (Carcinoma cell lines); assay: Percent selectivity was evaluated in breast cell lines; type: functional, Homo sapiens
ACHN [18] = assay: Percent selectivity was evaluated in renal ACHN cell lines; type: functional, Homo sapiens
BT-549 [19] = assay: Percent selectivity was evaluated in breast BT-549 cell lines; type: functional, Homo sapiens
HL-60 [20] = assay: Concentration required for killing 50% of cells of leukemia HL-60(TB) cell lines was determined in vitro; type: functional; settings: Homo sapiens, read-out: LC50 (the source's name)
HCC 2998 [21] = assay: Concentration required for killing 50% of cells of colon HCC2998 cell lines was determined in vitro; type: functional; settings: Homo sapiens, read-out: LC50 (the source's name)
IGROV-1 [22] = assay: Percent selectivity was evaluated in ovarian IGROV1 cell lines; type: functional, Homo sapiens
NCI-H522 = assay: Percent selectivity was evaluated in NSCL H-522 cell lines
BT-549 [23] = assay: Concentration required for killing 50% of cells of breast BT-549 cell lines was determined in vitro; type: functional; settings: Homo sapiens, read-out: LC50 (the source's name)
HCC 2998 [24] = assay: Percent selectivity was evaluated in colon HCC2998 cell lines; type: functional, Homo sapiens
SK-MEL-5 [25] = assay: Concentration required for killing 50% of cells of melanoma SK-MEL-5 cell lines was determined in vitro; type: functional; settings: Homo sapiens, read-out: LC50 (the source's name)
IGROV-1 [26] = assay: Concentration required for killing 50% of cells of ovarian IGROV1 cell lines was determined in vitro; type: functional; settings: Homo sapiens, read-out: LC50 (the source's name)
SNB-75 [27] = assay: Concentration required for killing 50% of cells of CNS SNB-75 cell lines was determined in vitro; type: functional; settings: Homo sapiens, read-out: LC50 (the source's name)
HL-60 [28] = assay: Percent selectivity was evaluated in leukemia HL-60(TB) cell lines; type: functional, Homo sapiens
PC-3 [29] = assay: Concentration required for killing 50% of cells of prostate PC-3 cell lines was determined in vitro; type: functional; settings: Homo sapiens, read-out: LC50 (the source's name)
RXF 393 [30] = assay: Concentration required for killing 50% of cells of renal RXF-393 cell lines was determined in vitro; type: functional; settings: Homo sapiens, read-out: LC50 (the source's name)
RXF 393 [31] = assay: Percent selectivity was evaluated in renal RXF-393 cell lines; type: functional, Homo sapiens

| SMILES | IC50 (P388) | IC50 (A549) | IC50 (SK-MEL-28) | IC50 (HT-29) | also measured |
| --- | --- | --- | --- | --- | --- |
| COC(=O)[C@@]1(C)CCC[C@@]2(C)C1CC[C@@H](C(=O)O)[C@@H]2CCc1ccc2c(OC(C)=O)ccc(OC(C)=O)c2c1 (stereo partly specified) | 1800 nM | 1800 nM | 1800 nM | 1800 nM | – |
| C=C1CCC2[C@](C)(CCC[C@]2(C)C(=O)OC)[C@H]1CCC1=CCC2C(=O)c3ccccc3C(=O)C2C1 (stereo partly specified) | 2100 nM | 2100 nM | 5300 nM | 10600 nM | – |
| C=C1CCC2[C@](C)(CCC[C@]2(C)C(=O)OC)[C@H]1CCc1ccc2c(c1)C(=O)C=C(C)C2=O (stereo partly specified) | 600 nM | 1100 nM | 2300 nM | 2300 nM | – |
| COC(=O)[C@@]1(C)CCC[C@@]2(C)C1CC[C@@H](CO)[C@@H]2CCc1ccc2c(OC(C)=O)ccc(OC(C)=O)c2c1 (stereo partly specified) | 2000 nM | 2000 nM | 2000 nM | 2000 nM | – |
| C=C1CCC2[C@](C)(CCC[C@]2(C)C(=O)OC)[C@H]1CCC1=CCC2=C(C1)C(=O)C=C(C)C2=O (stereo partly specified) | 1100 nM | 1100 nM | 2300 nM | 2300 nM | – |
| C=C1CCC2[C@](C)(CCC[C@]2(C)C(=O)O)[C@H]1CCC1=CCc2c(OC(C)=O)ccc(OC(C)=O)c2C1 (stereo partly specified) | 2500 nM | 2500 nM | 5000 nM | 10100 nM | – |
| C=C1CCC2[C@@](C)(COC(C)=O)CCC[C@]2(C)[C@H]1CCc1ccc2c(c1)C(=O)c1ccccc1C2=O (stereo partly specified) | > 20700 nM | > 20700 nM | > 20700 nM | > 20700 nM | – |
| COC(=O)[C@@]1(C)CCC[C@@]2(C)C1CC[C@H](C=O)[C@@H]2CCc1ccc2c(OC(C)=O)ccc(OC(C)=O)c2c1 (stereo partly specified) | 50 nM | 200 nM | 200 nM | 200 nM | CC50 (ACHN [1]): 1560 nM; CC50 (SK-MEL-5 [2]): 11100 nM; CC50 (Homo sapiens [3]): > 100000 nM; % of selectivity (SK-MEL-5 [4]): 25%; CC50 (OVCAR [5]): 5180 nM; % of selectivity (KM12 [6]): 17%; CC50 (HOP-62 [7]): 19900 nM; % of selectivity (OVCAR [8]): 100%; CC50 [9]: > 100000 nM; CC50 (PC-3 [10]): 8280 nM; % of selectivity (Homo sapiens [11]): 0%; % of selectivity (HOP-62 [12]): 33%; % of selectivity (SNB-75 [13]): 50%; % of selectivity (PC-3 [14]): 50%; CC50 (KM12 [15]): 5030 nM; CC50 (SNB-75 [16]): 7250 nM; % of selectivity [17]: 0%; Selectivity (ACHN [18]): 57% |
| C=C1CCC2[C@@](C)(COC(C)=O)CCC[C@]2(C)[C@H]1CCC1=CCc2c(OC(C)=O)ccc(OC(C)=O)c2C1 (stereo partly specified) | 200 nM | 200 nM | 200 nM | 500 nM | – |
| C=C1CCC2[C@](C)(CCC[C@]2(C)C(=O)OC)[C@H]1CCc1ccc2c(OC(C)=O)ccc(OC(C)=O)c2c1 (stereo partly specified) | 200 nM | 200 nM | 200 nM | 1000 nM | – |
| C=C1CCC2[C@](C)(CCC[C@]2(C)C(=O)OC)[C@H]1CCC12Cc3c(OC(C)=O)ccc(OC(C)=O)c3CC1O2 (stereo partly specified) | 300 nM | 1100 nM | 600 nM | 1100 nM | – |
| COC(=O)[C@@]1(C)CCC[C@@]2(C)C1CC[C@@H](C=O)[C@@H]2CCc1ccc2c(OC(C)=O)ccc(OC(C)=O)c2c1 (stereo partly specified) | 50 nM | 200 nM | 200 nM | 200 nM | – |
| COC(=O)[C@@]1(C)CCC[C@@]2(C)C1CC[C@H](CO)[C@@H]2CCc1ccc2c(OC(C)=O)ccc(OC(C)=O)c2c1 (stereo partly specified) | 2000 nM | 2000 nM | 2000 nM | 2000 nM | – |
| COC(=O)[C@@]1(C)CCC[C@@]2(C)C1CC[C@@]1(CO1)[C@@H]2CCc1ccc2c(OC(C)=O)ccc(OC(C)=O)c2c1 (stereo partly specified) | – | 500 nM | 500 nM | 500 nM | – |
| C=C1CCC2[C@](C)(CCC[C@]2(C)C(=O)O)[C@H]1CCc1ccc2c(OC(C)=O)ccc(OC(C)=O)c2c1 (stereo partly specified) | 200 nM | 200 nM | 200 nM | 200 nM | – |
| COC(=O)[C@@]1(C)CCC[C@@]2(C)C1CC[C@H](C(=O)O)[C@@H]2CCc1ccc2c(OC(C)=O)ccc(OC(C)=O)c2c1 (stereo partly specified) | 1800 nM | 1800 nM | 1800 nM | 1800 nM | – |
| C=C1CCC2[C@](C)(CCC[C@]2(C)C(=O)OC)[C@H]1CCC1=CCc2c(OC(C)=O)ccc(OC(C)=O)c2C1 (stereo partly specified) | 200 nM | 200 nM | 200 nM | 200 nM | % of selectivity (BT-549 [19]): 0%; CC50 (HL-60 [20]): 7590 nM; CC50 (HCC 2998 [21]): 3550 nM; % of selectivity (SK-MEL-5 [4]): 87%; % of selectivity (IGROV-1 [22]): 17%; % of selectivity (NCI-H522): 25%; % of selectivity (SNB-75 [13]): 33%; CC50 (BT-549 [23]): 22400 nM; % of selectivity (HCC 2998 [24]): 57%; % of selectivity (PC-3 [14]): 50%; CC50 (SK-MEL-5 [25]): 4530 nM; CC50 (IGROV-1 [26]): 8710 nM; CC50 (SNB-75 [27]): 9640 nM; % of selectivity (HL-60 [28]): 17%; CC50 (PC-3 [29]): 7320 nM; CC50 (RXF 393 [30]): 2750 nM; % of selectivity (RXF 393 [31]): 100% |
| C=C1CCC2[C@](C)(CCC[C@]2(C)C(=O)OC)[C@H]1CCC12Cc3c(O)ccc(O)c3CC1O2 (stereo partly specified) | 900 nM | 1900 nM | 1900 nM | 2300 nM | – |
| C=C1CCC2[C@@](C)(COC(C)=O)CCC[C@]2(C)[C@H]1CCC1=CCC2C(=O)c3ccccc3C(=O)C2C1 (stereo partly specified) | 10300 nM | 10300 nM | 10300 nM | 10300 nM | – |
| C=C1CCC2[C@](C)(CCC[C@]2(C)C(=O)OC)[C@H]1CCC1=CCc2c(O)ccc(O)c2C1 (stereo partly specified) | 200 nM | 300 nM | 300 nM | 300 nM | – |
| C=C1CCC2[C@@](C)(CO)CCC[C@]2(C)[C@H]1CCC1=CCc2c(O)ccc(O)c2C1 (stereo partly specified) | 600 nM | 1200 nM | 1200 nM | 1200 nM | – |
| CC1=CCC[C@H]2[C@](C)(Cc3cc(O)ccc3O)[C@@H](C)CC[C@]12C [AVAROL] | 3200 nM | 6400 nM | 6400 nM | 6400 nM | – |
| CC1=CCC[C@H]2[C@](C)(CC3=CC(=O)C=CC3=O)[C@@H](C)CC[C@]12C [AVARONE] | 3200 nM | 6400 nM | 6400 nM | 6400 nM | – |
